Laboratory results published in ChEMBL document CHEMBL1125360 (J Med Chem, 1992).
Where a SMILES comes first, the peptide text is derived from it. [ ]: non-standard residue; d: D form. The star is where a group is joined. Tyr(Nα,Nα-allyl2) = C=CCN(CC=C)[C@@H](Cc1ccc(O)cc1)C(=O)*; Aib = CC(C)(N)C(=O)O

Assays:
Mus musculus [1] = species: Mus musculus; test: The compound was evaluated for antinociceptive potency using abdominal stretch assay in mice.; format: functional, Abdomen
Method in brief: (§1)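 Mouse antinociception by abdominal stretch or tail flick assay. Test compound given icv. ED50 in nmol/mouse with 95% confidence limits.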

[2] = target: Mu-type opioid receptor (Cavia porcellus) (UniProt P97266); test: Selectivity for mu to delta opioid receptors was determined
[3] = The compound was evaluated for binding affinity against Opioid receptor delta 1 in guinea pig brain membrane using [3H]- DPDPE as ligand
[4] = system: Delta-type opioid receptor; test: Selectivity for kappa to delta opioid receptors was determined; conditions: Cavia porcellus
Cavia porcellus [5] = species: Cavia porcellus; test: Antagonistic activity against EK in guinea pig ileal longitudinal muscle (GPI); format: functional, Muscle tissue
Method in brief: (§2)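 Electrically stimulated guinea pig ileal longitudinal muscle or mouse vas deferens. Test ligand incubated 15 min before standard agonist challenge (morphine, ethylketazocine or DADLE). Ligand at 100 nM, or at 10, 20 or 30 nM when it had agonist activity, kept at or below its ED20.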

Opioid receptor = Opioid receptor (Mus musculus, UniProt P42866+P32300+P33534); test: Compound was tested for agonistic activity against the opioid receptor in electrically stimulated mouse vas deference; format: functional
Method in brief: (§3)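 Electrically stimulated guinea pig ileal longitudinal muscle and mouse vas deferens. For full agonists, 4-6 concentrations gave concentration-response curves compared with standard agonists in the same preparation. IC50 is the concentration giving a half-maximal response, with 95% confidence limits.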

Mus musculus [6] = species: Mus musculus; test: Effect of the opioid antagonist (naltrindole, delta) on the antinociceptive potency using tail flick assay; format: functional
Method in brief: (§4)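 Mice pretreated sc with β-FNA 20 µmol/kg 24 h before, norBNI 12 µmol/kg 2 h before, or NTI 44 µmol/kg 0.5 h before. Test compound then given icv in the abdominal stretch or tail flick assay. ED50 ratio is pretreated ED50 divided by control ED50, with 95% confidence limits.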

Mus musculus [7] = species: Mus musculus; test: Effect of the opioid antagonist (beta-funaltrexamine, mu) on the antinociceptive potency using tail flick assay in mice.(values in the parenthesis indicate 95% confidence limits); format: functional
Method in brief: (§5)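 Mice, tail flick assay. Antagonist given sc beforehand: beta-FNA 20 µmol/kg 24 h before, or norBNI 12 µmol/kg 2 h before. Test compound then given icv. ED50 ratio = ED50 of test compound in pretreated mice divided by control ED50, with 95% confidence limits.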

Mus musculus [8] = species: Mus musculus; test: The compound was evaluated for antinociceptive potency using tail flick assay in mice; format: functional; method in brief: as §1
Cavia porcellus [9] = species: Cavia porcellus; test: Antagonistic activity against morphine in guinea pig ileal longitudinal muscle (GPI); format: functional, Muscle tissue; method in brief: as §2
Mus musculus [10] = species: Mus musculus; test: Effect of the opioid antagonist (norbinaltorphimine, kappa) on the antinociceptive potency using abdominal stretch assay in mice.; format: functional, Abdomen; method in brief: as §4
Mus musculus [11] = species: Mus musculus; test: The compound was evaluated for antinociceptive potency using abdominal stretch assay in mice; format: functional, Abdomen; design: unit not given here; method in brief: as §1
Mus musculus [12] = species: Mus musculus; test: The compound was tested for antagonizing the antinociceptive potency of morphine using abdominal assay in mice; format: functional, Abdomen
Method in brief: (§6)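 Mice, abdominal stretch assay. Agonist peak times after icv dosing: DSLET 10 min, DPDPE 20 min, U50488H 15 min, morphine 30 min. Read-out is the agonist ED50 ratio with 95% confidence limits.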

Cavia porcellus [13] = species: Cavia porcellus; test: The compound was tested for opioid agonist activity against guinea pig ileal longitudinal muscle (GPI); format: functional, Muscle tissue; method in brief: as §3
Mus musculus [14] = species: Mus musculus; test: Antagonistic activity against DADLE in smooth muscle preparation (MVD); format: functional, Muscle tissue; method in brief: as §2
Mus musculus [15] = species: Mus musculus; test: The compound was tested for antagonizing the antinociceptive potency of DPDPE using abdominal assay in mice.; format: functional, Abdomen; method in brief: as §6
Mus musculus [16] = species: Mus musculus; test: Effect of the opioid antagonist (beta-funaltrexamine, mu) on the antinociceptive potency using abdominal stretch assay in mice.; format: functional, Abdomen; method in brief: as §4
Mus musculus [17] = species: Mus musculus; test: Antagonistic activity against morphine in smooth muscle preparation (MVD); format: functional, Muscle tissue; method in brief: as §2
Mus musculus [18] = species: Mus musculus; test: Effect of the opioid antagonist (naltrindole, delta) on the antinociceptive potency using abdominal stretch assay in mice; format: functional, Abdomen; method in brief: as §4
Mus musculus [19] = species: Mus musculus; test: Effect of the opioid antagonist (norbinaltorphimine, kappa) on the antinociceptive potency using tail flick assay in mice; format: functional; method in brief: as §5
Mus musculus [20] = species: Mus musculus; test: The compound was tested for antagonizing the antinociceptive potency of DSLET using abdominal assay in mice.; format: functional, Abdomen; method in brief: as §6
Cavia porcellus [21] = species: Cavia porcellus; test: Opiod agonistic activity against delta enriched smooth muscle preparation.; format: functional; conditions: Muscle tissue
Mus musculus [22] = species: Mus musculus; test: The compound was tested for antagonizing the antinociceptive potency of U-50,488H using abdominal assay in mice; format: functional, Abdomen; method in brief: as §6
[23] = target: Kappa-type opioid receptor (Cavia porcellus, UniProt P41144); test: The compound was evaluated for binding affinity against the opioid receptor kappa in guinea pig brain membranes using [3H]- U-69,593; format: cell membranes, Membrane
Method in brief: (§7)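 Competition binding on guinea pig brain membranes. δ sites labelled with [3H]DPDPE, μ with [3H]DAMGO, κ with [3H]U69593. A footnote also describes κ labelling with [3H]ethylketazocine in the presence of 1 µM DAMGO.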

Mu-type opioid receptor [24] = target: T1, Mu-type opioid receptor (Cavia porcellus, UniProt P97266); test: The compound was evaluated for binding affinity against opioid receptor mu in guinea pig brain membranes using [3H]- DAMGO as ligand; format: cell membranes, Membrane; method in brief: as §7
Mus musculus [25] = species: Mus musculus; test: The compound was tested for opioid agonist activity against mouse vas deferens (MVD); format: functional; method in brief: as §3
Mus musculus [26] = species: Mus musculus; test: The compound was tested for antagonizing the antinociceptive potency of DSLET using abdominal assay in mice.(values in the parenthesis indicate 95% confidence limits); format: functional, Abdomen
Mus musculus [27] = species: Mus musculus; test: The compound was tested for antagonizing the antinociceptive potency of DPDPE using abdominal assay in mice.(values in the parenthesis indicate 95% confidence limits); format: functional, Abdomen
Mus musculus [28] = species: Mus musculus; test: The compound was tested for antagonizing the antinociceptive potency of U-50,488H using abdominal assay in mice.(values in the parenthesis indicate 95% confidence limits); format: functional, Abdomen
Mu-type opioid receptor [29] = target: T1, Mu-type opioid receptor; test: The compound was evaluated for binding affinity against Opioid receptor mu 1 in guinea pig brain membranes; format: cell membranes, Membrane; method in brief: as §7
Mus musculus [30] = species: Mus musculus; test: The compound was tested for antagonizing the antinociceptive potency of morphine using abdominal assay in mice.(values in the parenthesis indicate 95% confidence limits); format: functional, Abdomen
Cavia porcellus [31] = species: Cavia porcellus; test: Opiod agonistic activity against delta enriched smooth muscle preparation; format: functional; conditions: Muscle tissue

Sequence of Mu-type opioid receptor (Cavia porcellus) (P97266 whole entry): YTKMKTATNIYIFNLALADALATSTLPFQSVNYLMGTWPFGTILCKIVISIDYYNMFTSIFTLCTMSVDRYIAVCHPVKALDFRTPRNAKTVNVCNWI
Sequence of Kappa-type opioid receptor (P41144 whole entry): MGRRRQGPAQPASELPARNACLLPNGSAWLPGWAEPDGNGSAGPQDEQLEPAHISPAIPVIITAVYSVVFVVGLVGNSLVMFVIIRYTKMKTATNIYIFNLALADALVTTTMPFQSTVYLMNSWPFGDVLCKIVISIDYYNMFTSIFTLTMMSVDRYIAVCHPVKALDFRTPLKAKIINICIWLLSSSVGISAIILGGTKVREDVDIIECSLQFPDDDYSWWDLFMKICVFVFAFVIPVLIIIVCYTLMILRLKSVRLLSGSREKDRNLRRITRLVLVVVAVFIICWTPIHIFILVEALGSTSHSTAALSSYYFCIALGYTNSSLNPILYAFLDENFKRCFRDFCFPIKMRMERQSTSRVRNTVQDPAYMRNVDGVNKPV
T1 sequence (P97266 whole entry): as the sequence (P97266 whole entry) above

Compound	ED50 (Mus musculus [1]) [nM]	Ratio [2]	Ki [3] [nM]	Ratio [4]	IC50 ratio (Cavia porcellus [5])	IC50 (Opioid receptor) [nM]	ED50 ratio (Mus musculus [6])	ED50 (Mus musculus [8]) [nmol/mouse]	IC50 ratio (Cavia porcellus [9])	ED50 ratio (Mus musculus [10])	ED50 (Mus musculus [11])	Max response (Cavia porcellus [13]) [%]	IC50 ratio (Mus musculus [14])	ED50 ratio (Mus musculus [16])	IC50 ratio (Mus musculus [17])	ED50 ratio (Mus musculus [18])	Ki [23] [nM]	Max response (Mus musculus [25]) [%]	other results
Oc1ccc2c3c1O[C@H]1c4[nH]c5ccccc5c4C[C@@]4(O)[C@@H](C2)N(CC2CC2)CC[C@]314 [NALTRINDOLE]	0.04	–	–	–	–	–	–	–	–	–	–	–	–	–	–	–	–	–	–
C=CCN(CC=C)[C@@H](Cc1ccc(O)cc1)C(=O)NC(C)(C)C(=O)NC(C)(C)C(=O)N[C@@H](Cc1ccccc1)C(=O)N[C@@H](CC(C)C)C(=O)O ({Tyr(Nα,Nα-allyl2)}-[Aib][Aib]FL-OH)	–	> 29	35	> 29	–	–	–	–	–	–	–	–	–	–	–	–	–	–	–
Oc1ccc2c3c1O[C@H]1c4[nH]c5ccccc5c4C[C@@]4(O)[C@@H](C2)N(CCc2ccccc2)CC[C@]314	–	–	–	–	0.8	171	3.2	2.2	0.8	5.5	0.4	15	0.6	1.3	0.9	4	> 1000	–	ED50 ratio (Mus musculus [7]): 5.8; ED50 ratio (Mus musculus [12]): 0.4; ED50 ratio (Mus musculus [15]): 1.4; ED50 ratio (Mus musculus [19]): 21.6; ED50 ratio (Mus musculus [20]): 2.8; IC50 (Cavia porcellus [21]): 76 nM; ED50 ratio (Mus musculus [22]): 0.6; Ki (Mu-type opioid receptor [24]): > 1000 nM
CN1CC[C@]23c4c5ccc(O)c4O[C@H]2c2[nH]c4ccccc4c2C[C@H]3[C@H]1C5	–	–	–	–	0.5	–	–	–	1	–	–	9	4.2	–	0.9	–	–	34	–
CN1CC[C@]23c4c5ccc(O)c4O[C@H]2c2[nH]c4ccccc4c2C[C@@]3(O)[C@H]1C5 [OXYMORPHINDOLE]	0.019	669	0.7	6380	0.9	–	–	–	0.9	–	–	12	1.3	–	0.9	–	–	65	–
Oc1ccc2c3c1O[C@H]1c4[nH]c5ccccc5c4C[C@@]4(O)C(C2)NCC[C@]314	–	224	–	> 357	0.8	124	1.6	10.9	0.7	1.6	1.1	41	0.9	0.9	0.7	1.2	> 1000	–	ED50 ratio (Mus musculus [26]): 5.4; ED50 ratio (Mus musculus [27]): 2.5; ED50 ratio (Mus musculus [28]): 0.7; Ki (Mu-type opioid receptor [29]): > 1000 nM; ED50 ratio (Mus musculus [30]): 1.1; IC50 (Cavia porcellus [31]): 121 nM
